# The source made the active and inactive calls. No cut-off for these calls is given here.
# How the values were obtained:
# [1] = biological target: T1, Free fatty acid receptor 1 (Homo sapiens, UniProt O14842); assay: Agonist activity at human GPR40 expressed in human HEK293 cells assessed as increase in intracellular calcium flux after 10 mins by fluorescence assay; format: functional, cell-based
# Method in brief: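 Human GPR40 activity read by calcium mobilization to give EC50. Mean ± SD, n = 3.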
# [2] = biological target: T1, Free fatty acid receptor 1; assay: Agonist activity at human GPR40 expressed in human HEK293 cells assessed as increase in intracellular calcium flux after 10 mins by fluorescence assay relative to linoleic acid; format: functional, cell-based
# Method in brief: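 Human GPR40 activity read by calcium mobilization to give EC50. Emax expressed relative to linoleic acid as 100%. Mean ± SD, n = 3.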
# Rattus norvegicus [3] = assay: Antidiabetic activity in Sprague-Dawley rat assessed as reduction in blood glucose excursion at 10 mg/kg, po administered 60 mins prior to glucose challenge by OGTT; format: functional, organism-based
# Method in brief: (§1)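 OGTT in SD rats: compound given orally 60 min before a 3.0 g/kg glucose challenge. Blood glucose followed over time, and AUC0-60min or AUC0-120min calculated versus vehicle group. Mean ± SD, n = 8.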
# Rattus norvegicus [4] = assay: Antidiabetic activity in Sprague-Dawley rat assessed as reduction in blood glucose AUC (0 to 60 mins) at 10 mg/kg, po administered 60 mins prior to glucose challenge by OGTT; format: functional, organism-based; method in brief: as §1
# Rattus norvegicus [5] = assay: Antidiabetic activity in Sprague-Dawley rat assessed as reduction in blood glucose AUC (0 to 120 mins) at 10 mg/kg, po administered 60 mins prior to glucose challenge by OGTT; format: functional, organism-based; method in brief: as §1
# [6] = Cmax in Sprague-Dawley rat at 10 mg/kg, po by LC-ESI-MS analysis; format: ADME, organism-based; parameters: dose 10 mg/kg, route oral; details: in vivo
# Method in brief: (§2)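 SD rats dosed orally (3 or 10 mg/kg) or by intravenous injection (1 mg/kg). Plasma PK parameters derived per route: Cmax, AUC0-t, Tmax, t1/2 and F after oral dosing; CL, AUC0-t, MRT, t1/2 and Vdss after iv dosing. Mean ± SD from three independent experiments (n = 3).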
# [7] = AUC (0 to t) in Sprague-Dawley rat at 10 mg/kg, po by LC-ESI-MS analysis; format: ADME, organism-based; details: in vivo; method in brief: as §2
# [8] = Tmax in Sprague-Dawley rat at 10 mg/kg, po by LC-ESI-MS analysis; format: ADME, organism-based; details: in vivo; method in brief: as §2
# [9] = Elimination half life in Sprague-Dawley rat at 10 mg/kg, po by LC-ESI-MS analysis; format: ADME, organism-based; details: in vivo, read-out: beta t1/2 (converted); method in brief: as §2
# [10] = biological target: ATP-binding cassette sub-family C member 2 (Homo sapiens, UniProt Q92887); assay: Inhibition of human MRP2
# ATP-binding cassette sub-family C member 2, sequence (Q92887 whole entry): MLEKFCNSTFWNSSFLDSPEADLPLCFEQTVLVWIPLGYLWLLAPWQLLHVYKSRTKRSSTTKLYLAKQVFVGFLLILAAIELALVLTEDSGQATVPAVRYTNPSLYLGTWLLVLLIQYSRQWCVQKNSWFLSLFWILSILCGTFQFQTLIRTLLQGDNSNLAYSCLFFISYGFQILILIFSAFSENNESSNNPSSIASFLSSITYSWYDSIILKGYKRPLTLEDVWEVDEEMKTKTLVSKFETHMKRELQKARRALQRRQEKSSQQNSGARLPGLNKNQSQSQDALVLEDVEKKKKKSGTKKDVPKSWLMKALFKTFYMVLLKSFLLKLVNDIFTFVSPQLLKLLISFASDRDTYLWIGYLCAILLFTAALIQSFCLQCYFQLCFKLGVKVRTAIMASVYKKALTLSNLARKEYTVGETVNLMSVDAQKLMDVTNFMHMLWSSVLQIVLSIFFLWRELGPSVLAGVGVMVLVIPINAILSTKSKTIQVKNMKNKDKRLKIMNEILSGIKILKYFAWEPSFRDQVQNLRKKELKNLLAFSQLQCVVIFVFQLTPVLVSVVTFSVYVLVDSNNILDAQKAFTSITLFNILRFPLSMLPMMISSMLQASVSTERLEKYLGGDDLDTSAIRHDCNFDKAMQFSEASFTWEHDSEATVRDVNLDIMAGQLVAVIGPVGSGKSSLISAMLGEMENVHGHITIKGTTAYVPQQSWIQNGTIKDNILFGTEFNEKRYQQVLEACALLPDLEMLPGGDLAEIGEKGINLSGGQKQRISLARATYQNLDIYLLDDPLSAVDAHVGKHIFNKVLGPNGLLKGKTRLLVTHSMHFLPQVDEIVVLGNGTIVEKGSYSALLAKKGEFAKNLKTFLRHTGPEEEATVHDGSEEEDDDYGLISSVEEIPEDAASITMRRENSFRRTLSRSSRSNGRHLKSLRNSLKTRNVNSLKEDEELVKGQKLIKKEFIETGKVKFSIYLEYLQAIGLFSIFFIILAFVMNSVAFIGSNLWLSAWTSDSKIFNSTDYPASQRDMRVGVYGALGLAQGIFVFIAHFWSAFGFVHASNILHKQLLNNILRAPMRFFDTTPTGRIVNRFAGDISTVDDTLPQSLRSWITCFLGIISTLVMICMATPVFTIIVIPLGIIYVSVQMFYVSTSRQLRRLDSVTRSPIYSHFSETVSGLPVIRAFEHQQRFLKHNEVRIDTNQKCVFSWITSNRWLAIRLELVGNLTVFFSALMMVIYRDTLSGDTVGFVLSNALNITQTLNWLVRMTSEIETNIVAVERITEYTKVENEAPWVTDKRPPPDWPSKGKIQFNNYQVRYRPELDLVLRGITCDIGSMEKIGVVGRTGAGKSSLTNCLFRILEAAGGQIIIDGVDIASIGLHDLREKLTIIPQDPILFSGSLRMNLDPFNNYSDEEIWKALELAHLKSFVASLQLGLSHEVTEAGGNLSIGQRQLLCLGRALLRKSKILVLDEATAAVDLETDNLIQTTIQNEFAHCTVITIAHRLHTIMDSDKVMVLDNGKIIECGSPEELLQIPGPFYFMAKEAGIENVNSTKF
# [11] = biological target: T2, Solute carrier organic anion transporter family member 1B1 (Homo sapiens, UniProt Q9Y6L6); assay: Inhibition of human […]
# T2 sequence (Q9Y6L6 whole entry): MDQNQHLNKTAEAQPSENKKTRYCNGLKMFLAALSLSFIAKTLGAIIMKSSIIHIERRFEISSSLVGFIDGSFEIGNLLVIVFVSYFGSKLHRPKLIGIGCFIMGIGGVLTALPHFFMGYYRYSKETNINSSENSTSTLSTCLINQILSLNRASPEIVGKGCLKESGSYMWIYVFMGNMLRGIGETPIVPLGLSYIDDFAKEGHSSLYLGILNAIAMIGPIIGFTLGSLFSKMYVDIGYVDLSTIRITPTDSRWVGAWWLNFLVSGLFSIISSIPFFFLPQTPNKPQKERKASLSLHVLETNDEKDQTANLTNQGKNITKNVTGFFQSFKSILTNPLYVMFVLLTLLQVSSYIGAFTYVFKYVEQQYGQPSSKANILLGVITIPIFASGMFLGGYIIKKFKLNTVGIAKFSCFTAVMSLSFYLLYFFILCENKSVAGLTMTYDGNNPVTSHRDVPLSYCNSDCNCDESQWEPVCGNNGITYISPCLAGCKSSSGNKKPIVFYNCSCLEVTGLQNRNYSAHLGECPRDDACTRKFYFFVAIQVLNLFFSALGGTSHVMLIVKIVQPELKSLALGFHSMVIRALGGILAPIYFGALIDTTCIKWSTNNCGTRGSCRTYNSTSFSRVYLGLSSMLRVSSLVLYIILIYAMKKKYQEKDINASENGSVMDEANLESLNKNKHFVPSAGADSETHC
# [12] = biological target: T3, Solute carrier organic anion transporter family member 1B3 (Homo sapiens, UniProt Q9NPD5); assay: Inhibition of human OATP1B3; format: ADME
# T3 sequence (Q9NPD5 whole entry): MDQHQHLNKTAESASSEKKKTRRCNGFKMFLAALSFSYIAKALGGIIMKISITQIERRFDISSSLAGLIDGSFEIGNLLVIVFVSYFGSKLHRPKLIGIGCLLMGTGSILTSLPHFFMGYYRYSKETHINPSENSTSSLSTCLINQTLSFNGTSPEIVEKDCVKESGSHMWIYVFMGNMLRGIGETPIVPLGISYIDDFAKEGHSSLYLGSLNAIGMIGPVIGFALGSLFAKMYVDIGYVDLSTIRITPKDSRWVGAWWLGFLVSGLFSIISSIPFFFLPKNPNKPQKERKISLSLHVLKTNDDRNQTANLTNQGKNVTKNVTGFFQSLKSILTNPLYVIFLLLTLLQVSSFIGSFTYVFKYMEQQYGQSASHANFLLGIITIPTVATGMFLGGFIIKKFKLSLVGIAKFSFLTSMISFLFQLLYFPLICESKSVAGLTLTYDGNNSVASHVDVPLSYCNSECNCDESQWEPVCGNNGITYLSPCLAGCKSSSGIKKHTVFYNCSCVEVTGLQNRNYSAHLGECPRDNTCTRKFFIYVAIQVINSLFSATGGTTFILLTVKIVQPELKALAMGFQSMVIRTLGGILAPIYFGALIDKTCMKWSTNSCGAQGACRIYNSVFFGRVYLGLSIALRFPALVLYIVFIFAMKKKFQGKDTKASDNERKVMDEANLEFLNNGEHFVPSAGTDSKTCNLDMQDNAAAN
# Hepatocyte = assay: Toxicity in sandwich-cultured Sprague-Dawley rat hepatocytes assessed as inhibition of hepatobiliary transport by measuring biliary excretion index at 20 to 40 uM after 15 mins in presence of d8-TCA by LC-MS/MS analysis; format: cell-based; details: 0.25 h
# Method in brief: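 Sandwich-cultured rat hepatocytes incubated with compound and d8-TCA in standard (Ca2+-containing) or Ca2+-free buffer. Cellular d8-TCA measured, and the biliary excretion index calculated as the fraction of accumulated bile acid excreted into bile. Mean of three independent experiments.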
# Rattus norvegicus [13] = assay: Antidiabetic activity in Sprague-Dawley rat assessed as reduction in blood glucose excursion at 10 to 20 mg/kg, po administered 60 mins prior to glucose challenge by OGTT; format: functional, organism-based; method in brief: as §1
# Rattus norvegicus [14] = assay: Antidiabetic activity in Sprague-Dawley rat assessed as reduction in blood glucose AUC (0 to 60 mins) at 10 to 20 mg/kg, po administered 60 mins prior to glucose challenge by OGTT; format: functional, organism-based; method in brief: as §1
# Rattus norvegicus [15] = assay: Antidiabetic activity in Sprague-Dawley rat assessed as reduction in blood glucose AUC (0 to 120 mins) at 10 to 20 mg/kg, po administered 60 mins prior to glucose challenge by OGTT; format: functional, organism-based; method in brief: as §1
# T1 sequence (O14842 whole entry): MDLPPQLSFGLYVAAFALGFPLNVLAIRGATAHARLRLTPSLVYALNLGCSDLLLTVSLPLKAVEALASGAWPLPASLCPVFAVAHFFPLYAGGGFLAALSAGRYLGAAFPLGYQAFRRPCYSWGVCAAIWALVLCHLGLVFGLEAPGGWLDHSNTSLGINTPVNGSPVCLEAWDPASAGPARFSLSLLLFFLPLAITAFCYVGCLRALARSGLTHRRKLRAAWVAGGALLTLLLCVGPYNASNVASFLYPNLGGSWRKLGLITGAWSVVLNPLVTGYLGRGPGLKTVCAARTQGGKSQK
SMILES,EC50 [1],Emax [2],further results
O=C(O)CCc1ccc(NCC2COc3ccc(Cl)cc3O2)cc1F (centres undefined),13600 nM,69%,–
CC#C[C@H](CC(=O)O)c1ccc(OC[C@@H]2COc3ccc(Cl)cc3O2)cc1,5040 nM,41%,–
CC#C[C@@H](CC(=O)O)c1ccc(OC[C@H]2COc3ccc(S(C)(=O)=O)cc3O2)cc1,27200 nM,55%,–
CC#C[C@@H](CC(=O)O)c1ccc(OC[C@H]2COc3cc(Cl)c(Cl)cc3O2)cc1,150 nM,33%,–
Cn1cncc1C(CC(=O)O)c1ccc(OCC2COc3ccc(Cl)cc3O2)cc1 (centres undefined),3060 nM,62%,–
CC#C[C@@H](CC(=O)O)c1ccc(OC[C@H]2COc3ccc(CO)cc3O2)cc1,> 30000 nM,42%,–
CC#C[C@@H](CC(=O)O)c1ccc(OC[C@H]2COc3ccc(Br)cc3O2)cc1,210 nM,69%,–
CC#C[C@@H](CC(=O)O)c1ccc(OC[C@H]2COc3ccc(C(C)=O)cc3O2)cc1,> 30000 nM,51%,–
Cc1cc(OCCCS(C)(=O)=O)cc(C)c1-c1cccc(COc2ccc3c(c2)OC[C@H]3CC(=O)O)c1,–,–,Activity (Rattus norvegicus [3]): Active; Activity (Rattus norvegicus [4]): Active; Activity (Rattus norvegicus [5]): Active; Cmax [6]: 19400 ng/mL; AUC(0-t) [7]: 137 µg·h/mL; Tmax [8]: 3.5 h; half-life [9]: 3.94 h; IC50 [10]: 2410 nM; IC50 [11]: 2280 nM; IC50 [12]: 11200 nM; Activity (Hepatocyte): Toxic
COCCOc1ccc2c(c1)OC(COc1ccc(CCC(=O)O)c(F)c1)CC2 (centres undefined),2370 nM,36%,–
O=C(O)CC1(c2ccc(OCC3COc4ccc(Cl)cc4O3)cc2)COC1 (centres undefined),8060 nM,66%,–
O=C(O)CCc1ccc(OCC2COc3ccc(Cl)cc3O2)cc1F (centres undefined),830 nM,50%,–
COc1ccc2c(c1)OC(COc1ccc(CCC(=O)O)c(F)c1)CO2 (centres undefined),1470 nM,80%,–
CC#C[C@@H](CC(=O)O)c1ccc(OC[C@H]2COc3cccc(Cl)c3O2)cc1,520 nM,95%,–
CC#C[C@@H](CC(=O)O)c1ccc(OC[C@H]2COc3ccc(OC(F)(F)F)cc3O2)cc1,700 nM,73%,–
CC#C[C@@H](CC(=O)O)c1ccc(OC[C@H]2COc3ccc(C)cc3O2)cc1,120 nM,78%,Activity (Rattus norvegicus [13]): Active; Activity (Rattus norvegicus [14]): Active; Activity (Rattus norvegicus [15]): Active; Cmax [6]: 23700 ng/mL; AUC(0-t) [7]: 65.2 µg·h/mL; Tmax [8]: 0.417 h; half-life [9]: 1.79 h
CC#C[C@@H](CC(=O)O)c1ccc(OC[C@H]2COc3cc(F)c(Cl)cc3O2)cc1,210 nM,46%,–
O=C(O)CCc1ccc(OCC2COc3cc(Br)ccc3O2)cc1F (centres undefined),980 nM,67%,–
CC#C[C@H](CC(=O)O)c1ccc(OC[C@H]2COc3ccc(Cl)cc3O2)cc1,3400 nM,47%,–
CC#C[C@@H](CC(=O)O)c1ccc(OC[C@H]2COc3ccccc3O2)cc1,90 nM,70%,Activity (Rattus norvegicus [13]): Active; Activity (Rattus norvegicus [14]): Active; Activity (Rattus norvegicus [15]): Active; Cmax [6]: 36700 ng/mL; AUC(0-t) [7]: 275 µg·h/mL; Tmax [8]: 1.17 h; half-life [9]: 3.14 h

# The next lines start with results.
EC50 [1],Emax [2],SMILES,further results
> 50000 nM,33%,CC#C[C@@H](CC(=O)O)c1ccc(OC[C@H]2COc3ccc(C(=O)N4CCOCC4)cc3O2)cc1,–
100 nM,104%,CC#CC(CC(=O)O)c1ccc(OCC2COc3ccc(Cl)cc3O2)cc1 (centres undefined),–
640 nM,46%,CCOC(CC(=O)O)c1ccc(OCC2COc3ccc(Cl)cc3O2)cc1 (centres undefined),–
3870 nM,70%,Cn1nncc1C(CC(=O)O)c1ccc(OCC2COc3ccc(Cl)cc3O2)cc1 (centres undefined),–
170 nM,81%,CC#C[C@@H](CC(=O)O)c1ccc(OC[C@H]2COc3c(Cl)cccc3O2)cc1,–
210 nM,86%,CC#C[C@@H](CC(=O)O)c1ccc(OC[C@H]2COc3ccc(F)cc3O2)cc1,–
200 nM,82%,CC#C[C@@H](CC(=O)O)c1ccc(OC[C@H]2COc3cc(Br)c(Cl)cc3O2)cc1,–
1170 nM,62%,O=C(O)CC(c1ccncc1)c1ccc(OCC2COc3ccc(Cl)cc3O2)cc1 (centres undefined),–
260 nM,65%,CC#C[C@@H](CC(=O)O)c1ccc(OC[C@@H]2COc3ccc(Cl)cc3O2)cc1,–
110 nM,80%,CC#C[C@@H](CC(=O)O)c1ccc(OC[C@H]2COc3cc(Cl)ccc3O2)cc1,–
> 30000 nM,32%,CC#C[C@@H](CC(=O)O)c1ccc(OC[C@H]2COc3ccc(C(=O)N(C)C)cc3O2)cc1,–
1030 nM,63%,O=C(O)CC(c1ccc(OCC2COc3ccc(Cl)cc3O2)cc1)c1cnco1 (centres undefined),–
36300 nM,38%,CS(=O)(=O)CCCOc1ccc2c(c1)OC(COc1ccc(CCC(=O)O)c(F)c1)CC2 (centres undefined),–
130 nM,91%,CC#C[C@@H](CC(=O)O)c1ccc(OC[C@H]2COc3ccc(OC)cc3O2)cc1,–
2110 nM,58%,COc1ccc2c(c1)OC(COc1ccc(CCC(=O)O)c(F)c1)CC2 (centres undefined),–
2240 nM,81%,O=C(O)CCc1ccc(OCC2COc3ccc(Br)cc3O2)cc1F (centres undefined),–
280 nM,90%,CC#C[C@@H](CC(=O)O)c1ccc(OC[C@H]2COc3ccc(OC(C)C)cc3O2)cc1,–
4310 nM,83%,O=C(O)CC(c1ccc(F)cc1)c1ccc(OCC2COc3ccc(Cl)cc3O2)cc1 (centres undefined),–
2100 nM,60%,CC#C[C@@H](CC(=O)O)c1ccc(OC[C@H]2COc3ccc(C#N)cc3O2)cc1,–
5880 nM,68%,Cn1ccnc1C(CC(=O)O)c1ccc(OCC2COc3ccc(Cl)cc3O2)cc1 (centres undefined),–
4800 nM,–,CCCCC/C=C\C/C=C\CCCCCCCC(=O)O [LINOLEIC ACID],–

# Reference: ChEMBL document CHEMBL4261634, “Design and optimization of 2,3-dihydrobenzo[b][1,4]dioxine propanoic acids as novel GPR40 agonists with improved pharmacokinetic and safety profiles” (Bioorg Med Chem, 2018)
